The source made the active and inactive calls. No cut-off for these calls is given here.
Columns and labels:
[1] = Growth inhibition of human K562/A02 cells at 10 uM after 72 hrs by MTS assay; assay type: cell-based; settings: read-out: GI
Procedure, shortened: (§1)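 K562 and K562/A02 cells given compound alone at 10 µM for 72 h. Survival measured by MTS and expressed as percent of untreated control. Three independent experiments.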

[2] = Down regulation of P-gp level in human K562/A02 cells at 10 uM after 72 hrs by Western blotting analysis; assay type: functional, cell-based
[3] = Growth inhibition of human K562 cells at 10 uM after 72 hrs by MTS assay; assay type: cell-based; settings: read-out: GI; procedure, shortened: as §1
K562 [4] = experiment: Induction of rhodamine-123 accumulation in human K562 cells preincubated for 1 hr prior rhodamine 123 addition measured after 30 mins by flow cytometry relative to control; assay type: functional, cell-based
Procedure, shortened: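 Cells (1×10⁶) pre-incubated with compound or 0.1% DMSO vehicle at 37 °C for 1 h. Rhodamine 123 then added to 0.5 µM for 30 min. Cell-associated fluorescence read by flow cytometry. Fold change = fluorescence divided by that of DMSO control cells; mean ± S.D. of three independent experiments.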

[5] = Down regulation of P-gp mRNA level in human K562/A02 cells at 10 uM after 72 hrs by RT-PCR analysis; assay type: functional, cell-based
[6] = target: T1, ATP-dependent translocase ABCB1 (Homo sapiens, UniProt P08183); experiment: Inhibition of P-glycoprotein in human K562/A02 cells assessed as potentiation of adriamycin-induced cytotoxicity at 2.5 to 10 uM after 72 hrs by MTS assay; assay type: cell-based; settings: k562/a02, 72 h
T1 sequence (P08183 whole entry): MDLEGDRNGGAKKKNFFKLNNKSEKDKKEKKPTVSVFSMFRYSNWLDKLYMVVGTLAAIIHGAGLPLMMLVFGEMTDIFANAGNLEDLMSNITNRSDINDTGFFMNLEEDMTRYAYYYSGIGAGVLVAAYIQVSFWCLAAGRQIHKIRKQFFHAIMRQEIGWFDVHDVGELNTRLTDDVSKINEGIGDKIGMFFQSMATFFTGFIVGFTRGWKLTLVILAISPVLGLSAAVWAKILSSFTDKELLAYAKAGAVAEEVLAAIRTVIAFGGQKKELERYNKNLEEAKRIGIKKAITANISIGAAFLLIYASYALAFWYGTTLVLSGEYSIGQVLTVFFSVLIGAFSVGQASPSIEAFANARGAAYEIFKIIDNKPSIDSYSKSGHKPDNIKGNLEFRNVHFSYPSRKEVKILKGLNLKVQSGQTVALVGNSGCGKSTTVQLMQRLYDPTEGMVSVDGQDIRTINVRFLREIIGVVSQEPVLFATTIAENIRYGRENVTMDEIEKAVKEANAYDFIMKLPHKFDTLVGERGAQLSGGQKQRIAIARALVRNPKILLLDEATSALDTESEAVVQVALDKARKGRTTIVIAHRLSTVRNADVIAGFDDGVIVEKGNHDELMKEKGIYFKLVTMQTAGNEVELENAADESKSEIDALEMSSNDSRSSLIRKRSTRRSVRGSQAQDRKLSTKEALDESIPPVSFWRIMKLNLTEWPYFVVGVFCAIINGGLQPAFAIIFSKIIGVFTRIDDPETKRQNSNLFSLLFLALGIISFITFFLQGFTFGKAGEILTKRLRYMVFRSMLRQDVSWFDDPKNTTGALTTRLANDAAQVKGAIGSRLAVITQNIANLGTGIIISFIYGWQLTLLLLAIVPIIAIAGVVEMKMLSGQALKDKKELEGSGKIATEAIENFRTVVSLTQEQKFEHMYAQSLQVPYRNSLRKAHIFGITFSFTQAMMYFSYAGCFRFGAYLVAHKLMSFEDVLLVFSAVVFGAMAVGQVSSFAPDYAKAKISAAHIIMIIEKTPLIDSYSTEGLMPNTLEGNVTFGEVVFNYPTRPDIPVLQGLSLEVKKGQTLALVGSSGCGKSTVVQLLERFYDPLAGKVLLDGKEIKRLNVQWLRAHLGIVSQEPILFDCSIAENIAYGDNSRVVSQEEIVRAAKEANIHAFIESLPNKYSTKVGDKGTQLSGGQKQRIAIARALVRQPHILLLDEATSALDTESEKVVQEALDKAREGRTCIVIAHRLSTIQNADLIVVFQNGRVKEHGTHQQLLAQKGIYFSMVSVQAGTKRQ
Procedure, shortened: (§2)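 ADR at 3.5 µM (K562/A02) or 0.2 µM (K562), alone or combined with compound at 2.5, 5 or 10 µM, for 72 h. Survival measured by MTS and given as percent growth of untreated control. Mean ± S.D. of three independent experiments; statistics versus ADR alone.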

[7] = Cytotoxicity against human K562/A02 cells overexpress P-gp after 72 hrs by MTS assay; assay type: ADME, cell-based; settings: K562/A02, 72 h
Procedure, shortened: (§3)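 Cells (1×10⁴/well) seeded and grown 24 h, then exposed to a range of compound concentrations for 72 h at 37 °C, 5% CO₂. MTS added for 3 h, absorbance read at 490 nm. IC50 = concentration giving 50% growth decrease, taken from dose–response curves; mean of triplicate experiments. K562/A02 is the adriamycin-induced P-gp-overexpressing subline.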

K562 [8] = experiment: Cytotoxicity against human K562 cells after 72 hrs by MTS assay; assay type: cell-based; settings: K562, 72 h; procedure, shortened: as §3
K562 [9] = experiment: Growth inhibition of human K562 cells at 0.2 uM after 72 hrs by MTS assay; assay type: functional, cell-based; procedure, shortened: as §2
K562/A02 [10] = experiment: Growth inhibition of human K562/A02 cells at 3.5 uM after 72 hrs by MTS assay; assay type: functional, cell-based; procedure, shortened: as §2
P-glycoprotein (P-gp) = experiment: Ratio of IC50 for human K562/A02 cells overexpress P-gp to IC50 for human K562 cells; assay type: cell-based; settings: K562/A02 cells overexpressing P-gp and parental K562 cells, read-out: Ratio IC50
[11] = target: T1, ATP-dependent translocase ABCB1; experiment: Inhibition of P-glycoprotein in human K562/A02 cells assessed as potentiation of adriamycin-induced cytotoxicity at 10 uM preincubated for 24 hrs followed by washout before addition of adriamycin measured after 72 hrs by MTS assay (reference value: 33.59 uM); assay type: cell-based; settings: k562/a02, 72 h
Procedure, shortened: (§4)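 K562/A02 cells (1×10⁵/well) cultured overnight, then treated with 10 µM compound for 24 h. Washed three times with PBS and moved to compound-free medium. ADR at various concentrations added 0, 6, 12 or 24 h after removal, then 72 h further incubation. Read by MTS at 490 nm; ADR IC50 derived; mean ± S.E. of triplicates.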

K562 [12] = experiment: Potentiation of adriamycin-induced cytotoxicity against human K562 cells at 2.5 to 10 uM after 72 hrs by MTS assay; assay type: functional, cell-based; procedure, shortened: as §2
[13] = Effect on P-gp ATPase activity assessed as relative light units at 200 uM by P-gp-GloTM assay
Procedure, shortened: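 P-gp ATPase measured by luminescence of remaining ATP; RLU inversely related to ATPase activity. Means of three separate experiments; Student's t test against untreated.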

[14] = target: T1, ATP-dependent translocase ABCB1; experiment: Inhibition of P-glycoprotein in human K562/A02 cells assessed as potentiation of adriamycin-induced cytotoxicity by measuring survival rate at 2.5 uM after 72 hrs by MTS assay (reference value: 95%); assay type: cell-based; settings: k562/a02, 72 h; procedure, shortened: as §2
[15] = Cytotoxicity against human K562/A02 cells assessed as survival rate at 10 uM after 72 hrs by MTS assay; assay type: cell-based; settings: read-out: Activity; procedure, shortened: as §1
[16] = target: T1, ATP-dependent translocase ABCB1; experiment: Inhibition of P-glycoprotein in human K562/A02 cells assessed as potentiation of adriamycin-induced cytotoxicity by measuring survival rate at 10 uM after 72 hrs by MTS assay (reference value: 95%); assay type: cell-based; settings: k562/a02, 72 h
[17] = target: T1, ATP-dependent translocase ABCB1; experiment: Inhibition of P-glycoprotein in human K562/A02 cells assessed as potentiation of adriamycin-induced cytotoxicity at 10 uM preincubated for 24 hrs followed by washout addition of adriamycin at 12 hrs post washout measured after 72 hrs by MTS assay (reference value: 54.11 uM); assay type: cell-based; settings: k562/a02, 72 h; procedure, shortened: as §4
K562/A02 [18] = experiment: Inhibition of Pgp-mediated rhodamine 123 efflux in human K562/A02 cells assessed as intracellular rhodamine 123 accumulation preincubated for 30 mins measured after 60 mins by fluorescence microscopy relative to control; assay type: cell-based
Procedure, shortened: (§5)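 Efflux assay: K562/A02 cells incubated 30 min with 0.5 µM rhodamine 123 plus compound (0.33, 3.3 or 10 µM). Cells washed twice with PBS, resuspended in medium and left 60 min at 37 °C to efflux dye. Retained dye viewed by fluorescence microscopy, with flow cytometry in parallel; 0.1% DMSO as vehicle control.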

K562/A02 [19] = experiment: Inhibition of Pgp-mediated rhodamine 123 efflux in human K562/A02 cells assessed as intracellular rhodamine 123 accumulation at 3.3 uM preincubated for 30 mins measured after 60 mins by fluorescence microscopy relative to control; assay type: cell-based; procedure, shortened: as §5
[20] = Effect on P-gp ATPase activity assessed as relative light units at 40 uM by P-gp-GloTM assay (reference value: 242328 +/- 1398 RLU)
[21] = target: T1, ATP-dependent translocase ABCB1; experiment: Inhibition of P-glycoprotein in human K562/A02 cells assessed as potentiation of adriamycin-induced cytotoxicity at 10 uM preincubated for 24 hrs followed by washout addition of adriamycin at 24 hrs post washout measured after 72 hrs by MTS assay (reference value: 51.67 uM); assay type: cell-based; settings: k562/a02, 72 h; procedure, shortened: as §4
[22] = target: T1, ATP-dependent translocase ABCB1; experiment: Inhibition of P-glycoprotein in human K562/A02 cells assessed as potentiation of adriamycin-induced cytotoxicity by measuring survival rate at 5 uM after 72 hrs by MTS assay (reference value: 95%); assay type: cell-based; settings: k562/a02, 72 h; procedure, shortened: as §2
[23] = target: T1, ATP-dependent translocase ABCB1; experiment: Inhibition of P-glycoprotein in human K562/A02 cells assessed as potentiation of adriamycin-induced cytotoxicity at 10 uM preincubated for 24 hrs followed by washout addition of adriamycin at 6 hrs post washout measured after 72 hrs by MTS assay (reference value: 35.15 uM); assay type: cell-based; settings: k562/a02, 72 h; procedure, shortened: as §4

| Compound | inhibition at 72 h, 10 µM [1] | inhibition at 72 h, 10 µM [3] | Activity (K562 [4]) | IC50 [7] | IC50 (K562 [8]) | also measured |
| --- | --- | --- | --- | --- | --- | --- |
| COC(=O)c1cc(OC)c2c(c1-c1c(/C=C/C(=O)c3cc(OC)ccc3OC)cc(OC)c3c1OCO3)OCO2 | < 10% | < 10% | inactive | > 200 µM | > 200 µM | Activity [2]: inactive; Activity [5]: inactive; inhibition (INH) [6]: Active |
| COc1cccc2c1C(=O)c1c(O)c3c(c(O)c1C2=O)C[C@@](O)(C(=O)CO)C[C@@H]3O[C@H]1C[C@H](N)[C@H](O)[C@H](C)O1 [DOXORUBICIN] |  |  |  | 46.7 µM | 0.43 µM | growth inhibition (GI) (K562 [9]): inactive; growth inhibition (GI) (K562/A02 [10]): inactive; selectivity ratio (P-glycoprotein (P-gp)): 108 |
| COc1ccc(CCN(C)CCCC(C#N)(c2ccc(OC)c(OC)c2)C(C)C)cc1OC (stereo not given) | < 10% | < 10% | inactive |  |  | inhibition (INH) [11]: Active; Activity (K562 [12]): inactive |
| COC(=O)c1cc(OC)c2c(c1-c1c(/C=C/C(=O)c3cc(OC)c(OC)c(OC)c3)cc(OC)c3c1OCO3)OCO2 | < 10% | < 10% | inactive | > 200 µM | 172 µM |  |
| COC(=O)c1cc(OC)c2c(c1-c1c(/C=C/C(=O)c3ccc(O)cc3)cc(OC)c3c1OCO3)OCO2 |  |  |  | > 100 µM | > 100 µM |  |
| SODIUM ORTHOVANAD |  |  |  |  |  | RLU [13]: 282000 |
| COC(=O)c1cc(OC)c2c(c1-c1c(/C=C(\C#N)C(=O)c3cc(OC)c(OC)c(OC)c3)cc(OC)c3c1OCO3)OCO2 |  |  |  | 38.9 µM | 60.3 µM |  |
| COC(=O)c1cc(OC)c2c(c1-c1c(/C=C/C(=O)c3ccc(OC)cc3OC)cc(OC)c3c1OCO3)OCO2 |  |  |  | > 100 µM | > 100 µM |  |
| COC(=O)c1cc(OC)c2c(c1-c1c(/C=C/C(=O)c3ccccc3)cc(OC)c3c1OCO3)OCO2 |  |  |  | > 100 µM | > 100 µM |  |
| COC(=O)c1cc(OC)c2c(c1-c1c(/C=C(\C#N)C(=O)c3ccc(OC)cc3)cc(OC)c3c1OCO3)OCO2 |  |  |  | 37.2 µM | > 100 µM |  |
| COC(=O)c1cc(OC)c2c(c1-c1c(/C=C/C(=O)c3ccccc3OC)cc(OC)c3c1OCO3)OCO2 | < 10% | < 10% | inactive | > 200 µM | > 200 µM | Activity [2]: inactive; Activity [5]: inactive; inhibition (INH) [6]: Active |
| COC(=O)c1cc(OC)c2c(c1-c1c(C(=O)OC)cc(OC)c3c1OCO3)OCO2 [BIFENDATE] |  |  |  | > 100 µM | > 100 µM |  |
| COC(=O)c1cc(OC)c2c(c1-c1c(/C=C/C(=O)c3ccc(OC)cc3)cc(OC)c3c1OCO3)OCO2 |  |  |  | > 100 µM | > 100 µM |  |
| COC(=O)c1cc(OC)c2c(c1-c1c(/C=C/C(=O)c3cc(C)ccc3C)cc(OC)c3c1OCO3)OCO2 | < 10% | < 10% | inactive | > 200 µM | > 200 µM | Activity [14]: 46%; inhibition (INH) [11]: Active; Activity (K562 [12]): inactive; viability at 72 h, 10 µM [15]: 95%; Activity [16]: 5%; inhibition (INH) [17]: Active; Activity [2]: inactive; inhibition (K562/A02 [18]): Dose-dependent effect; inhibition (K562/A02 [19]): Active; RLU [20]: 271000; inhibition (INH) [21]: Active; Activity [5]: inactive; Activity [22]: 20%; inhibition (INH) [6]: Active; inhibition (INH) [23]: Active |
| COC(=O)c1cc(OC)c2c(c1-c1c(/C=C(\C#N)C(=O)c3ccc(C)cc3)cc(OC)c3c1OCO3)OCO2 |  |  |  | 48.4 µM | 61.3 µM |  |
| COC(=O)c1cc(OC)c2c(c1-c1c(/C=C/C(=O)c3ccc([N+](=O)[O-])cc3)cc(OC)c3c1OCO3)OCO2 |  |  |  | > 100 µM | 73.4 µM |  |

— ChEMBL document CHEMBL2016528, “Synthesis and biological evaluation of bifendate-chalcone hybrids as a new class of potential P-glycoprotein inhibitors” (Bioorg Med Chem, 2012)
